Compound activity deposited in PubChem BioAssay by several laboratories.
In the library only some 3.6% were active in any assay of this set; here they are far more common.
FGF22 binding – binders of human FGF22 protein, primary screen, FGF22 synaptogenesis inhibitor project, biophysical, thermal shift, single point; Fibroblast growth factor 22 (Homo sapiens), Q9HCT0; recombinant FGF22 thermal shift, SYPRO orange fluorescence; percent of sucrose octasulfate shift, DMSO zero; activity (Tm shift, normalised), % at 9.99 µM; actives 1.5% (n = 340,000);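 active = mean Tm shift, scaled 0 neutral to 100 positive control, at about 1.3% or above, every replicate too, limit read from the data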
Target sequence (Q9HCT0 whole entry, looked up): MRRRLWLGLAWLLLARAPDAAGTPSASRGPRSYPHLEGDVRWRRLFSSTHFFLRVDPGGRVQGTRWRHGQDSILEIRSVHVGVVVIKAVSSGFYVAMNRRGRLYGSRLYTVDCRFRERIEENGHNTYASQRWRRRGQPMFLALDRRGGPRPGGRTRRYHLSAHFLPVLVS
DNA FID counter – compounds displacing fluorescent DNA intercalator, primary screen, artefact control for HCV NS3 helicase inhibitor project, biochemical, FID fluorescence; inhibition, % at 7.9 µM; DNA fluorescent intercalator displacement; actives 0.17% (n = 290,000); AID 1845, 2009; in the data active = inhibition above about 37%;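 note: 0% = vehicle and 100% = reference compound; higher means more ethidium bromide displaced from hairpin DNA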
EBNA-1 inh – EBNA-1 DNA-binding inhibitors, primary screen, biochemical, fluorescence polarization; inhibition, % at 14.8 µM; actives 0.34% (n = 300,000); in the data active = inhibition above about 28%
NS3 helicase inh – inhibitors of HCV NS3 helicase, primary screen, biochemical, Cy5 molecular beacon fluorescence; AID 1800, 2009; Hepatitis C virus NS3 helicase; NS3 helicase DNA unwinding; actives 0.56% (n = 290,000); inhibition, % at 10.9 µM;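 active = inhibition above the mean of all tested compounds plus 3 SD, set per campaign, cut at about 35% in these data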;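 note: 0% = DMSO wells and 100% = thioflavine S control wells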
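Test system: hepatitis C virus NS3 helicase domain fragment enzyme. Also added: annealed dual-labelled DNA beacon duplex, ATP-started. Timing: 60 min unwinding reaction at 25 °C after ATP addition. Technique: Cy5 fluorescence. Measure: % inhibition of unwinding.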
ZTA DNA inh – blocks Epstein-Barr virus ZTA, an EBNA-1 counter-screen; P03206; ZTA-DNA binding, fluorescence polarization; inhibition, % at 11 µM; actives 0.15% (n = 320,000); in the data active = inhibition above about 33%
Target sequence (P03206 whole entry, looked up): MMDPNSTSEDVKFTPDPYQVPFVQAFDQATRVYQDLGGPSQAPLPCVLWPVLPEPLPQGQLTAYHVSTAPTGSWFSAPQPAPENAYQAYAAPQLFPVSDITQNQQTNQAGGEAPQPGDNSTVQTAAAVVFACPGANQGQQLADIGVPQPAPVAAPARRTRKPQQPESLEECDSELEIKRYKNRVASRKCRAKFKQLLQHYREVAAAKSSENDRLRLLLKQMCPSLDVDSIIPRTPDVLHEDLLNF
NR3A LBD binder – binders of NR3A ligand-binding domain, primary screen, biophysical, differential scanning fluorimetry, uHTS; NR3A LBD differential scanning fluorimetry, Tm shift; 0% = protein alone, 100% = glycine-bound protein; Tm shift relative to glycine control, % at 25 µM; actives 2.5% (n = 340,000);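 active = melting temperature shift of at least 10% of the positive control shift, at one fixed dose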
An asterisk follows results filed as active; / = no result given.

SMILES | FGF22 binding | DNA FID counter | EBNA-1 inh | NS3 helicase inh | ZTA DNA inh | NR3A LBD binder
CS(=O)(=O)N1CC2(C1)[C@H](c1ccccc1)[C@@H](CO)N2Cc1ccccc1 | 0 | / | / | / | / | /
Brc1cccc(C2Nc3cccc4cccc(c34)N2)c1 | 0 | -3 | -9 | 24 | -6 | 2
CC(C)(C)c1ccc(C(CC(=O)O)NC(=O)c2ccccc2F)cc1 (stereo unspecified) | 43* | -27 | 5 | 5 | -2 | 1
C[C@H](CO)N1C[C@H](C)[C@H](CN(C)C)Oc2cc(-c3cccc(F)c3)ccc2S1(=O)=O | 0 | / | / | / | / | /
Cc1ccc2nc(NC(=O)c3ccc(NS(=O)(=O)c4cccs4)cc3)sc2c1 | 0 | -3 | -4 | 4 | 8 | 33*
O=C(CSc1nnc(NC(=O)c2ccccc2F)s1)NC1CCCC1 | 0 | -13 | -4 | -6 | 10 | 2
Cc1ccccc1NC(=O)c1oc(=O)c2ccccc2c1-c1ccccc1 | / | -14 | 0 | -6 | 12 | -1
N#Cc1cc(-c2ccccc2)cn(Cc2c(Cl)cccc2Cl)c1=O | / | 0 | 1 | 21 | 10 | 11*
Cc1[nH]n(-c2ccccc2)c(=O)c1C(c1cccc([N+](=O)[O-])c1O)c1c(C)[nH]n(-c2ccccc2)c1=O | 1 | -8 | 0 | 13 | -15 | 19*
C#CCOCCOCCOCCNc1nc(N2CCN(C(=O)[C@H](CCC(=O)O)n3cc(C(N)CC(C)C)nn3)CC2)nc(N2CCN(C(=O)[C@H](Cc3ccc(O)cc3)n3cc(C(N)CC(C)C)nn3)CC2)n1 (stereo partly specified) | / | 12 | 7 | -17 | 7 | -1
O=C(Cc1cccs1)N/N=C/C=C\c1ccco1 | 1 | -3 | -4 | 1 | 1 | -5
CO[C@H]1CN(C)C(=O)c2ccc(NC(C)=O)cc2OC[C@H](C)N(Cc2cc(F)ccc2F)C[C@@H]1C | 0 | / | / | / | / | /
C/C=C/c1ccc2c(c1)O[C@@H](CN(C)C(=O)COC)[C@H](C)CN([C@H](C)CO)S2(=O)=O | 0 | / | / | / | / | /
COc1ccccc1N1CCN(/N=C/c2cccc(O)c2)CC1 | 44* | -18 | -4 | 0 | -1 | 1
Cc1occc1C(=O)N/N=C/C=C/c1ccccc1 | 43* | -3 | -14 | 5 | -2 | 3
O=C(CNc1cccc2ccccc12)N/N=C/c1ccc([N+](=O)[O-])cc1 | 0 | 10 | 7 | -7 | 17 | 14*
Cc1ccc(NC(=O)CCNS(=O)(=O)c2cc(Br)cnc2N)c(Cl)c1 | / | -3 | 9 | -8 | 4 | /
CCC(=O)Nc1ccc2c(c1)C(=O)N(C)C[C@H](OC)[C@H](C)CN(CC1CC1)[C@H](C)CO2 | 0 | / | / | / | / | /
CCCCNC(=O)Nc1ccccn1 | / | 0 | 6 | -6 | 5 | 12*
CCCN1[C@@H]2c3ccc(-c4ccncc4)c(=O)n3C[C@@H]2[C@@H](CO)[C@@H]1C(=O)NCCCN1CCOCC1 | 0 | / | / | / | / | /
Cc1ccc(NC(=O)COC(=O)c2cccnc2Cl)cc1S(=O)(=O)N1CCOCC1 | 0 | / | / | / | / | 0
Cc1ccc(C(=O)/C=C/c2cn(CN3CCN(C)CC3)c3ccccc23)cc1 | / | -2 | 7 | -8 | -13 | 38*
O=C1[C@H]2[C@@H](c3ccc(F)cc3)N3C(=O)N(c4cccc(Br)c4)C(=O)[C@@]3(Cc3ccccc3)[C@H]2C(=O)N1C1CCCCC1 | 0 | / | 10 | / | 4 | -6
CC(=O)c1ccc(NC(=O)c2ccc(S(=O)(=O)N3CCCC3)cc2)cc1 | / | -5 | 6 | -9 | -1 | 3
COc1ccc(NC(=O)Nc2ccc(N(C)C)cc2)cc1 | / | -3 | -4 | -1 | -4 | 12*
SMILES | FGF22 binding | DNA FID counter | EBNA-1 inh | NS3 helicase inh | ZTA DNA inh | NR3A LBD binder
COc1ccc(-c2cc3ccccc3cn2)cc1 | 44* | / | / | / | -16 | -34
O=c1nc(N/N=C/c2ccccn2)cn[nH]1 | 44* | -4 | 10 | -2 | -16 | 0
CCCc1cn(CC[C@@H]2CC[C@H](NC(=O)C3CCCCC3)[C@@H](CO)O2)nn1 | 0 | / | / | / | / | /
CC(=C/c1ccc(C(C)C)cc1)/C=N/NC(=O)c1ccncc1 | 43* | -8 | 3 | 7 | 9 | -1
C[C@@H]1CN([C@H](C)CO)C(=O)Cc2cc(NC(=O)Nc3ccc4c(c3)OCO4)ccc2O[C@H]1CN(C)C(=O)NC1CCCCC1 | 0 | / | / | / | / | /
CCN(Cc1ccccc1)c1ccc(/C=N/NS(=O)(=O)c2cccc([N+](=O)[O-])c2)cc1 | / | -5 | 3 | 1 | 14 | 10*
O=C(NC(NC(=S)Nc1ccccc1C(=O)O)C(Cl)(Cl)Cl)c1cccc([N+](=O)[O-])c1 (stereo unspecified) | / | -14 | -4 | 18 | 15 | 16*
C[C@H](CO)N1C[C@H](C)[C@@H](CN(C)C(=O)Nc2ccc(F)cc2)OCCCC[C@H](C)Oc2ccc(NC(=O)Nc3ccc(C(F)(F)F)cc3)cc2C1=O | 1.2* | / | / | / | / | /
O=C(Cn1c(O)c(/C=C2\C=Nc3ccccc32)sc1=O)Nc1ccc2c(c1)OCO2 | 0 | 0 | 26 | -1 | -13 | 11*
N#Cc1c(-c2ccccc2)c(-c2ccccc2)nn(CC(=O)NNC(=O)Nc2ccc(Cl)cc2)c1=O | 0 | 4 | 4 | 3 | 2 | 15*
O=C(Nc1ccc(Cl)c(Cl)c1)N[C@H]1CC[C@@H](CCn2cc(C3CCCC3)nn2)O[C@@H]1CO | 1 | / | / | / | / | /
Cc1noc(C)c1NC(=O)N[C@H]1CC[C@@H](CC(=O)N2CCN(C)CC2)O[C@@H]1CO | 0 | / | / | / | / | /
O=C(Nc1ccc2c(c1)CCC2)c1ccccc1Br | 0 | 0 | -8 | -18 | 2 | -1
O=C1CC(N(CCc2ccccc2)C(=S)Nc2ccccc2)C(=O)N1c1ccc(Br)cc1 (stereo unspecified) | 0 | 2 | -13 | -1 | -4 | 29*
CCN1/C(=C/C=C/c2oc3ccc4ccccc4c3[n+]2CC)Oc2ccc3ccccc3c21 | / | -49 | 29* | -44 | 29 | 1
CO[C@@H]1CN(C)C(=O)c2ccc(NC(=O)Nc3cc(F)ccc3F)cc2OC[C@@H](C)N(C(=O)c2cnccn2)C[C@@H]1C | 0 | / | / | / | / | /
COc1ccc(NC(=O)CN(C)C(=O)c2cn(-c3ccccc3)nc2-c2ccc(OC)cc2)cc1 | 0 | / | / | / | 7 | -7
NS(=O)(=O)c1ccc(C(=O)Nc2ccc(-c3nc4cccnc4s3)cc2)cc1 | 0 | -5 | 26 | -2 | 9 | 30*
CCOc1ccc(S(=O)(=O)N2CCN(C)CC2)c(C)c1C | / | -1 | 2 | 3 | 7 | 0
O=[N+]([O-])c1ccc(F)c(CN2CCN(c3ncc(Cc4ccccc4)cn3)CC2)c1 | 0 | / | / | / | / | /
